Assay results published in ChEMBL document CHEMBL3112493, “Synthesis of 2,6-disubstituted benzylamine derivatives as reversible selective inhibitors of copper amine oxidases” (Bioorg Med Chem, 2014).
Calls of active or inactive are those of the source. No cut-off for these calls is given here.

Key:
[1] = target: T1, Protein-lysine 6-oxidase (Sus scrofa, UniProt P45845); assay: Inhibition of porcine aorta lysyl oxidase preincubated for 30 mins followed by substrate addition
T1 sequence (P45845 whole entry): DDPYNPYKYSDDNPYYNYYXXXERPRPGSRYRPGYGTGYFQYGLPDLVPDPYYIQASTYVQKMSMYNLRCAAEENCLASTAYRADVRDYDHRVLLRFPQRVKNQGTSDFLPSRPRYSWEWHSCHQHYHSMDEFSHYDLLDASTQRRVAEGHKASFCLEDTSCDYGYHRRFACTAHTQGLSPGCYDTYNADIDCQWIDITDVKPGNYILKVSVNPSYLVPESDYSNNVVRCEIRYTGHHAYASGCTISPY
Method in brief: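 Porcine aorta lysyl oxidase, prepared in-house. Enzyme was preincubated with inhibitor at 6 concentrations for 30 min at 30 °C. Saturating tritiated protein-bound lysine substrate was then added and activity was measured radiochemically. In some cases H2O2 production was followed instead, by the 4-aminoantipyrine method.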

[2] = target: T2, Diamine oxidase [copper-containing] (Sus scrofa, UniProt Q9TRC7); assay: Inhibition of porcine kidney DAO using [1,4-14C]-putrescine as substrate preincubated for 30 mins followed by substrate addition
T2 sequence (Q9TRC7 whole entry): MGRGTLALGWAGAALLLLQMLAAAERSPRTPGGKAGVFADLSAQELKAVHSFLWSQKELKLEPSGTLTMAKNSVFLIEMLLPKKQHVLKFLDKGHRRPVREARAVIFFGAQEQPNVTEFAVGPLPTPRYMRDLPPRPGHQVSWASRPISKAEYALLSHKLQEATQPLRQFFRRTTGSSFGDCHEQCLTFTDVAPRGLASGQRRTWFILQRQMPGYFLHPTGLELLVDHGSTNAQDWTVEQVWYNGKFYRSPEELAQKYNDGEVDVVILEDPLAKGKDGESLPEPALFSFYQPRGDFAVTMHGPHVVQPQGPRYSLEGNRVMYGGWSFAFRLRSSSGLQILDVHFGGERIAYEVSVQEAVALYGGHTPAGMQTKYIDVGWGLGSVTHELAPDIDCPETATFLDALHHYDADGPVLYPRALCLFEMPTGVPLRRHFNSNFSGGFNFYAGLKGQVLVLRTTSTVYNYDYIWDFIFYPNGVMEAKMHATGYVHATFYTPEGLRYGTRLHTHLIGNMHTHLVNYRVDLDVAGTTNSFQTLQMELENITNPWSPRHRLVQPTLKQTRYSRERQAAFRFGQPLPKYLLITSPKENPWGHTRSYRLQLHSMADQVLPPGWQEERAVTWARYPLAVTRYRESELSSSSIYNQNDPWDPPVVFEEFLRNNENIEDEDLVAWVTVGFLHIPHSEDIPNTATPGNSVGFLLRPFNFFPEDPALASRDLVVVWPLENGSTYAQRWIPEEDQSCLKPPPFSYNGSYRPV
Method in brief: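 Porcine kidney diamine oxidase was preincubated with inhibitor at 6 concentrations for 30 min at 30 °C. Saturating [1,4-14C]putrescine was then added and activity was determined radiochemically. In some cases H2O2 production was measured by the 4-aminoantipyrine method.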

[3] = species: Sus scrofa; assay: Reversible inhibition of porcine serum BAO using [7-14C]-benzylamine as substrate assessed as residual activity at 4 times IC50 preincubated for 5 mins followed by 10 fold dilution relative to control
Method in brief: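 Solutions were diluted 1:10 and 1:100, and portions were dialyzed against water at 4 °C for 24 h. Activity was read with saturating [7-14C]benzylamine; the reaction was stopped with 3 N HCl and labeled benzaldehyde extracted into ethyl acetate and counted.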

[4] = Acute toxicity in ip dosed Swiss mouse assessed as appearance of tonic-clonic convulsion followed by respiratory block measured after 15 to 20 mins; type: organism-based; settings: in vivo
[5] = Inhibition of porcine serum BAO using [7-14C]-benzylamine as substrate preincubated for 30 mins followed by substrate addition; set-up: species or system Sus scrofa
Method in brief: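 Porcine serum benzylamine oxidase was preincubated with inhibitor at 6 concentrations for 30 min at 30 °C. [7-14C]Benzylamine was then added at a saturating level and radiochemical activity was measured. In some cases H2O2 formation was followed by the 4-aminoantipyrine method.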

[6] = species: Sus scrofa; assay: Mixed-type inhibition of porcine serum BAO using [7-14C]-benzylamine as substrate by Lineweaver-Burk plot analysis
[7] = target: T3, Amine oxidase [flavin-containing] B (Rattus norvegicus, UniProt P19643); assay: Inhibition of rat liver MAO-B using 2-phenyl[1-14C]-ethylamine/[7-14C]-benzylamine as substrate preincubated for 30 mins followed by substrate addition
T3 sequence (P19643 whole entry): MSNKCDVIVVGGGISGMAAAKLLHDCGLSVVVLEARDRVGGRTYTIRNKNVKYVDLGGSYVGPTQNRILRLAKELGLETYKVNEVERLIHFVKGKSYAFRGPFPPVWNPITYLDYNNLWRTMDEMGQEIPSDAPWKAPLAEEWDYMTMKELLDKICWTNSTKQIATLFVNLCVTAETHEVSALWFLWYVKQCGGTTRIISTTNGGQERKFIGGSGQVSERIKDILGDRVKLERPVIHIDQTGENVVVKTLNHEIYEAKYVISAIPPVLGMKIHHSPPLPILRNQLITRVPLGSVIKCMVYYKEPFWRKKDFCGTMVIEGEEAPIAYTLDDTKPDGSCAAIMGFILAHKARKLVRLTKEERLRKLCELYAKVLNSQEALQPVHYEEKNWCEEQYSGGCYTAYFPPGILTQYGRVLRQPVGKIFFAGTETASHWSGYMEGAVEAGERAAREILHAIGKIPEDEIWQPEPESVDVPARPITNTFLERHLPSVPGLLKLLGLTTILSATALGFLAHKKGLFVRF
Method in brief: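 MAO B source was rat liver mitochondria, obtained by 1:10 homogenization in 0.01 M phosphate pH 7.4 with 0.25 M sucrose, then centrifugation at 1000g and 10,000g (20 min each). Mitochondria were preincubated with inhibitor (6 concentrations) for 30 min at 30 °C. Saturating 2-phenyl[1-14C]ethylamine was then added and activity measured radiochemically.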

[8] = Half life in rat; type: ADME, organism-based; settings: in vivo
[9] = Oral bioavailability in rat; type: ADME, organism-based; settings: in vivo
[10] = species: Sus scrofa; assay: Non-competitive inhibition of porcine serum BAO using [7-14C]-benzylamine as substrate by Lineweaver-Burk plot analysis

Row | SMILES | IC50 [1] [µM] | IC50 [2] [µM] | Activity [3] [%] | LD50 [4] [mg/kg] | IC50 [5] [µM] | inhibition mode (qualitative) [6] | IC50 [7] [µM] | half-life [8] [h] | bioavailability [9] [%] | inhibition [10]
1 | CCCCc1cccc(CCCC)c1CN.Cl | > 1000 | > 1000 | > 80 | 54 | 14 | Active | > 1000 | – | – | –
2 | CCCc1cccc(CCC)c1CN.Cl | > 1000 | > 1000 | > 80 | 55 | 15 | Active | > 1000 | – | – | –
3 | CCCOc1cccc(OCCC)c1CN.Cl | > 1000 | > 1000 | 50 | 37 | – | Active | > 1000 | – | – | –
4 | CCOc1cncc(OCC)c1CN | – | – | – | – | – | – | – | 2 | 51.5 | –
5 | COc1cccc(OC)c1CN.Cl | > 1000 | > 1000 | > 80 | 120 | 120 | Active | 190 | – | – | –
6 | CCOc1cccc(OCC)c1CN.Cl | > 1000 | > 1000 | 50 | 74 | 0.18 | Active | > 1000 | – | – | –
7 | CCCCOc1cccc(OCCCC)c1CN.Cl | > 1000 | > 1000 | 50 | 25 | 0.14 | – | > 1000 | – | – | Active
8 | NCc1ccccc1O | > 1000 | > 1000 | – | – | > 1000 | – | > 1000 | – | – | –
9 | CCOc1ccccc1CN | > 1000 | > 1000 | – | – | > 1000 | – | > 1000 | – | – | –
10 | Cl.NCc1c(OCCO)cccc1OCCO | > 1000 | > 1000 | 50 | > 1000 | 2.6 | Active | > 1000 | – | – | –
11 | CC(C)Oc1cccc(OC(C)C)c1CN | > 1000 | > 1000 | – | – | > 1000 | – | > 1000 | – | – | –
12 | NCc1c(O)cccc1O | > 1000 | > 1000 | – | – | > 1000 | – | > 1000 | – | – | –
13 | CCc1cccc(CC)c1CN.Cl | > 1000 | > 1000 | > 80 | 92 | – | Active | > 1000 | – | – | –
14 | Cl.NCc1c(OCCCCO)cccc1OCCCCO | > 1000 | > 1000 | 50 | 540 | 0.066 | Active | > 1000 | – | – | –
15 | NCc1ccccc1CO | > 1000 | > 1000 | – | – | > 1000 | – | > 1000 | – | – | –
16 | COCc1cccc(COC)c1CN.Cl | > 1000 | > 1000 | > 80 | 240 | > 1000 | Active | > 1000 | – | – | –
17 | Cl.NCc1c(OCCCO)cccc1OCCCO | > 1000 | > 1000 | 50 | 690 | 0.55 | Active | > 1000 | – | – | –
18 | CCOCc1cccc(COCC)c1CN | > 1000 | > 1000 | – | – | > 1000 | – | > 1000 | – | – | –
